Laboratory results published in ChEMBL document CHEMBL1147053, “HIV protease inhibitors block the zinc metalloproteinase ZMPSTE24 and lead to an accumulation of prelamin A in cells” (Proc Natl Acad Sci U S A, 2007).
Calls of active or inactive are those of the source. The calls are words filed in the database; no cut-off is given here.

Columns and labels:
[1] = target: T1, CAAX prenyl protease 1 homolog (Mus musculus, UniProt Q80W54); assay: Inhibition of mouse ZMPSTE24 expressed n delta ste24 delta rce1 yeast
T1 sequence (Q80W54 whole entry): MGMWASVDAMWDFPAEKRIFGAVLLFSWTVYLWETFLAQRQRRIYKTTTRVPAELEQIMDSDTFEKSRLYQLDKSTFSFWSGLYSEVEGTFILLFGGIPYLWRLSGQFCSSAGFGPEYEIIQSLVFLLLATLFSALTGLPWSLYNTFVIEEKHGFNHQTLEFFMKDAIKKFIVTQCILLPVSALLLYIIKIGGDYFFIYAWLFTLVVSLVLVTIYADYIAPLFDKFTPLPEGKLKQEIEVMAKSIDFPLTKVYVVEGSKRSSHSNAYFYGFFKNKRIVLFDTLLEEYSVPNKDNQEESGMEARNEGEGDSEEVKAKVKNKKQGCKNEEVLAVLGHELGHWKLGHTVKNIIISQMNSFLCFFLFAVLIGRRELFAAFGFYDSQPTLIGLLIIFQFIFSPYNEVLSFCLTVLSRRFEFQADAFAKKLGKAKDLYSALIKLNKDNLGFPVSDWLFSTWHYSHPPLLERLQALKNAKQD
Outline: (§1)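 Coupled endoproteolysis/methylation assay. Δste24Δrce1 yeast membranes overexpressing mouse ZMPSTE24 or RCE1 (5 μg) plus CH2733 Ste14p membranes (8 μg) were incubated with farnesylated 15-mer a-factor peptide (5 μM for ZMPSTE24, 25 μM for RCE1) and 20 μM [¹⁴C]SAM in 100 mM Tris·HCl pH 7.5 for 30 min at 30°C. Reactions were stopped with NaOH/SDS, and base-releasable [¹⁴C]methanol was measured by vapor diffusion. IC50 values were fitted.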

HEK293 [2] = assay: Toxicity in HEK293 cells transfected with GFP-prelamin A construct assessed as accumulation of uncleaved protein by Western blot; details: human
[3] = target: T2, CAAX prenyl protease 2 (Mus musculus) (UniProt P57791); assay: Inhibition of mouse RCE1 expressed in delta ste24 delta rce1 yeast; outline: as §1
T2 sequence (whole entry): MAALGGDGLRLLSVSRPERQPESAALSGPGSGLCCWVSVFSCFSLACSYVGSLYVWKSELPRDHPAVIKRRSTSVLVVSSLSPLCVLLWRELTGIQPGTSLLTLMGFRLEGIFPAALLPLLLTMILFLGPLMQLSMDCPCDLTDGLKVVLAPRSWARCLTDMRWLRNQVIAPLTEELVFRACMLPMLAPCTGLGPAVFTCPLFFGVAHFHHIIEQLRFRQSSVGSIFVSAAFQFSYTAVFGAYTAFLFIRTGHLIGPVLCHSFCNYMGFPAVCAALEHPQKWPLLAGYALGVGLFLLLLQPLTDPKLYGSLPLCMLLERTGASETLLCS

[4] = Toxicity in mouse fibroblast cells assessed as accumulation of prelamin A at 400 uM after 10 days by Western blot; format: cell-based; details: 240 h
Outline: (§2)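 Wild-type mouse fibroblasts were grown at 37 °C in 5% CO₂ in MEM or DMEM with 10% FBS, 2 mM L-glutamine and vitamin/amino acid supplements. Cells were exposed for 10 days to drug (200 mM DMSO stock) or DMSO vehicle. Extracts were run on 4–12% Bis-Tris gels and immunoblotted for lamin A/C, prelamin A (antiserum "b", 1:4,000) and actin.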

HeLa = assay: Toxicity in human HeLa cells transfected with GFP-prelamin A construct assessed as accumulation of uncleaved protein at 20 uM by Western blot; format: cell-based
Outline: (§3)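 Cells were transiently transfected at 80% confluency with a GFP fused to the C-terminal 118 aa of prelamin A. Four hours later, the medium was changed to MEM/10% FBS and drug was added for 18 h (overnight). Uncleaved and cleaved fusion protein were resolved on Western blots probed with anti-GFP and anti-prelamin A antibodies.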

[5] = Toxicity in mouse fibroblast cells assessed as accumulation of prelamin A at 200 uM after 10 days by Western blot; format: cell-based; details: 240 h; outline: as §2
[6] = Toxicity in mouse fibroblast cells assessed as accumulation of prelamin A at 20 uM after 48 hrs by Western blot; format: cell-based
Outline: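 Mouse fibroblasts were exposed 48 h to drug (20 μM), FTI (5 μM) or DMSO. Prelamin A was detected on Western blots of cell extracts.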

[7] = Inhibition of farnesyl transferase
Outline: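 FTase (50 ng) was incubated with 500 nM [³H]FPP and 1 μM recombinant H-Ras substrate for 10 min at 30°C, with or without drug. Protein was precipitated and glass-fibre filtered, and incorporated radiolabelled isoprenoid was counted by scintillation. Values are the mean of triplicate determinations.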

[8] = Toxicity in mouse fibroblast cells assessed as accumulation of prelamin A at 40 uM after 10 days by Western blot; format: cell-based; details: 240 h
Outline: (§4)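 WT mouse fibroblasts were treated 10 days with drug (NVP at 200 and 400 μM; STV at 20 and 40 μM; LPV at 20 μM) or DMSO vehicle. Prelamin A accumulation was assessed on Western blots of cell extracts.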

[9] = Toxicity in mouse fibroblast cells assessed as accumulation of prelamin A at 20 uM after 10 days by Western blot; format: cell-based; details: 240 h; outline: as §4
HEK293 [10] = assay: Toxicity in HEK293 cells transfected with GFP-prelamin A construct assessed as accumulation of uncleaved protein at 20 uM by Western blot; format: cell-based; details: human, hek293, 20 µM; outline: as §3
Fibroblast [11] = assay: Effect on Rap1A isoprenylation in mouse fibroblast cells at 20 uM after 24 hrs by Western blot; format: functional, cell-based
Outline: (§5)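 Wild-type fibroblasts exposed 24 h to drug (20 μM) or DMSO vehicle, with GGTI-298 (15 μM) and FTI (5 μM) run alongside. Isoprenylation was judged by band mobility on Western blots. HDJ-2 extracts were resolved on 15% acrylamide/0.08% bisacrylamide SDS/PAGE; Rap1A was probed with anti-Rap1A and anti-Rap1 antibodies.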

[12] = Toxicity in human AG07095 cells assessed as accumulation of prelamin A at 20 uM after 10 days by Western blot; format: cell-based; details: 240 h
Outline: (§6)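 WT human fibroblasts were cultured in MEM or DMEM with 10% FBS at 37°C, 5% CO₂, then treated 10 days with drug (20 μM), FTI (5 μM) or DMSO. Western blots were probed for lamin A/C, prelamin A antisera "a" (nonfarnesylated only) and "b", and actin. Prelamin A was quantified by image analysis relative to lamin C and to mature lamin A.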

Fibroblast [13] = assay: Effect on HDJ2 farnesylation in mouse fibroblast cells at 20 uM after 24 hrs by Western blot; format: functional, cell-based; outline: as §5
Fibroblast [14] = assay: Effect on change in ZMPSTE24 mRNA expression level in mouse fibroblasts at 20 uM after 10 days by PCR; format: functional, cell-based
[15] = target: Protein-S-isoprenylcysteine O-methyltransferase (Homo sapiens) (UniProt O60725); assay: Inhibition of human ICMT expressed in yeast assessed as methylation of N-acetyl-farnesylcysteine
[16] = Toxicity in human AG08470 cells assessed as accumulation of prelamin A at 20 uM after 10 days by Western blot; format: cell-based; details: 240 h; outline: as §6
[17] = Toxicity in ICMT deficient mouse fibroblast cells assessed as accumulation of prelamin A at 20 uM after 24 hrs by Western blot; format: cell-based
Outline: (§7)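 Rce1−/− or Icmt−/− mouse embryonic fibroblasts were treated 24 h with drug (20 μM) or DMSO, with FTI (5 μM) as a comparator. Extracts were run on 4–12% Bis-Tris gels and Western blotted for lamin A/C and prelamin A, using antiserum "b", which recognises both farnesylated and nonfarnesylated forms.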

[18] = Toxicity in RCE1 deficient mouse fibroblast cells assessed as accumulation of prelamin A at 20 uM after 24 hrs by Western blot; format: cell-based; outline: as §7
Fibroblast [19] = assay: Effect on change in ZMPSTE24 protein level in mouse fibroblasts at 20 uM after 10 days by Western blot; format: functional, cell-based

Sequence of Protein-S-isoprenylcysteine O-methyltransferase (Homo sapiens) (O60725 whole entry): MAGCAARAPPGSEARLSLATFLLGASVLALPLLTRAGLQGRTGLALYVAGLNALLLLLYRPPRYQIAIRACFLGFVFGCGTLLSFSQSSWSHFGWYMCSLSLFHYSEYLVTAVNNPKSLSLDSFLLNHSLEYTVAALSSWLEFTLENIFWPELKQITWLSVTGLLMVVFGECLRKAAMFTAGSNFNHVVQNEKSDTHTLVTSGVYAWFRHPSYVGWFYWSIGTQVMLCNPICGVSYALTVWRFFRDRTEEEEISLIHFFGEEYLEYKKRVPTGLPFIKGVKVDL

SMILES	IC50 [1] [µM]	Activity [3]	Activity [7]	Activity (HeLa)	Activity [6]	Activity [9]	other results
Cc1ccnc2c1NC(=O)c1cccnc1N2C1CC1 [NEVIRAPINE]				Non-toxic			Activity [4]: Non-toxic; Activity [5]: Non-toxic
Cc1cn([C@H]2C=C[C@@H](CO)O2)c(=O)[nH]c1=O [STAVUDINE]				Non-toxic		Non-toxic	Activity [8]: Non-toxic

More lines, main results first:

IC50 [1] [µM]	Activity [3]	Activity [7]	SMILES	Activity (HeLa)	Activity [6]	Activity [9]	other results
1.2	inactive		CCC[C@@]1(CCc2ccccc2)CC(O)=C([C@H](CC)c2cccc(NS(=O)(=O)c3ccc(C(F)(F)F)cn3)c2)C(=O)O1 [TIPRANAVIR]				Activity (HEK293 [2]): Toxic
		inactive	COC(=O)N[C@H](C(=O)N[C@@H](Cc1ccccc1)[C@@H](O)CN(Cc1ccc(-c2ccccn2)cc1)NC(=O)[C@@H](NC(=O)OC)C(C)(C)C)C(C)(C)C [ATAZANAVIR]	Toxic	Toxic		
18.4	inactive	inactive	Cc1cccc(C)c1OCC(=O)N[C@@H](Cc1ccccc1)[C@@H](O)C[C@H](Cc1ccccc1)NC(=O)[C@H](C(C)C)N1CCCNC1=O [LOPINAVIR]	Toxic	Toxic	Toxic	Activity (HEK293 [10]): Toxic; Activity (Fibroblast [11]): inactive; Activity [12]: Toxic; Activity (Fibroblast [13]): inactive; Activity (Fibroblast [14]): inactive; Activity [15]: inactive; Activity [16]: Toxic; Activity [17]: Toxic; Activity [18]: Toxic; Activity (Fibroblast [19]): inactive
